Reference: ChEMBL document CHEMBL3414514, “Synthesis and pharmacological evaluation of novel bisindole derivatives bearing oximes moiety: identification of novel proapoptotic agents” (Eur J Med Chem, 2015)
Active and inactive are the calls of the source. The rule behind the calls is not given here.

How the values were obtained:
[1] = Induction of apoptosis in human T24 cells assessed as caspase-9 upregulation after 24 hrs by qRT-PCR analysis; assay type: functional, cell-based; conditions: T-24
Outline: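 T24 cells treated at […] for 24 h before RNA extraction. SYBR Green qRT-PCR with 500 nM primers: 2 min at 50 C, 10 min at 95 C, then 40 cycles of 15 s at 95 C and 1 min at 60 C. Expression by the ΔCt method against actin, normalized to untreated cells; run in triplicate.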

[2] = Induction of apoptosis in human T24 cells assessed as AIF upregulation at IC50 after 24 hrs by qRT-PCR analysis relative to control; assay type: functional, cell-based; conditions: T-24
T-24 [3] = assay: Induction of apoptosis in human T24 cells assessed as increase in caspase-3 protein expression at 20 uM after 6 to 24 hrs by Western blotting analysis; assay type: functional, cell-based
[4] = Cell cycle arrest in human T24 cells assessed as accumulation at G1 phase at 10 uM after 48 hrs by Rnase A/propidium iodide staining-based flow cytometry (reference value: 34.43%); assay type: functional; conditions: T-24
Outline: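 T24 cells exposed to […] for 48 h, washed with ice-cold PBS, then fixed and permeabilized overnight in ice-cold 70% ethanol. RNase A (100 mg/mL) treatment at 37 C for 30 min, then PI staining (1 mg/mL) in the dark at 4 C for 30 min. Flow cytometry gave the percentage of cells in G1, S and G2 phase.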

[5] = Cell cycle arrest in human T24 cells assessed as accumulation at G1 phase at 20 uM after 48 hrs by Rnase A/propidium iodide staining-based flow cytometry (reference value: 34.43%); assay type: functional; conditions: T-24
[6] = Cell cycle arrest in human T24 cells assessed as reduction in CDK4 level after 24 hrs by Western blotting analysis; assay type: functional, cell-based; conditions: T-24
Outline: (§1)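 T24 cells treated at […] for 24 h and lysed in ice-cold RIPA buffer with protease inhibitors and NaF. Protein measured by Bradford; 30 micrograms per lane run on 12% SDS-PAGE and transferred to PVDF. Blocked 2 h at room temperature, primary antibody overnight at 4 C, HRP secondary (1:2000) 1 h, chemiluminescence detection.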

[7] = Cell cycle arrest in human T24 cells assessed as increase in p53 level after 24 hrs by Western blotting analysis; assay type: functional, cell-based; conditions: T-24; outline: as §1
T-24 [8] = assay: Induction of apoptosis in human T24 cells assessed as necrotic cells at 5 to 20 uM after 24 hrs by AO/EB staining-based fluorescence microscopic analysis; assay type: functional, cell-based
Outline: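 T24 cells seeded at 5 × 10^4 cells/mL on cover slips. Medium was replaced with fresh medium containing 10% FBS and compound at 5, 10 or 20 µM for 24 h. Cover slips were inverted onto AO/EB stain and viewed by fluorescence microscopy. Live cells score uniform green, early apoptotic green-yellow, late apoptotic orange, and necrotic orange without condensed chromatin. Untreated cells served as control.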

T-24 [9] = assay: Induction of apoptosis in human T24 cells assessed as fragmented nuclei after 24 hrs by Hoechst 33258 staining-based fluorescence microscopic analysis relative to control; assay type: functional, cell-based
Outline: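 T24 cells on cover slips treated at […] for 24 h; untreated cells as control. Fixed in 4% paraformaldehyde for 10 min, PBS washes, Hoechst 33258 for 5 min. Nuclei imaged by fluorescence microscopy, excitation 350 nm, emission 460 nm.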

T-24 [10] = assay: Induction of apoptosis in human T24 cells assessed as early apoptotic cells at 5 uM after 24 hrs by annexin-V-FITC/propidium iodide staining-based flow cytometry (reference value: 2.74%); assay type: functional
T-24 [11] = assay: Induction of apoptosis in human T24 cells assessed as late apoptotic cells at 5 uM after 24 hrs by annexin-V-FITC/propidium iodide staining-based flow cytometry (reference value: 2.08%); assay type: functional

COc1ccc2c(c1)/C(=N\O)C(c1c[nH]c3ccc(OC)cc13)=N2
Activity [1]: Dose-dependent effect | fold change (FC) [2]: 4.47 | Activity (T-24 [3]): Active | Activity [4]: 57% | Activity [5]: 66.9% | Activity [6]: Dose-dependent effect | Activity [7]: Dose-dependent effect | Activity (T-24 [8]): inactive | Activity (T-24 [9]): Dose-dependent effect | Activity (T-24 [10]): 6.89% | Activity (T-24 [11]): 6.03%
